Compounds with a hit are over-represented: about 2.9% of the library has one in this group of screens.
SIRT5 inh: sirtuin-5 (human) deacylase inhibition. Purified SirT5, succinyl-peptide AMC, trypsin-coupled fluorescence. inhibition, % at 15 µM. 330,000 tested, 1.1% active; in the data active means inhibition above about 15%; inconclusive means no clear call, values can overlap the other calls
Target sequence (Q9NXA8 whole entry, looked up): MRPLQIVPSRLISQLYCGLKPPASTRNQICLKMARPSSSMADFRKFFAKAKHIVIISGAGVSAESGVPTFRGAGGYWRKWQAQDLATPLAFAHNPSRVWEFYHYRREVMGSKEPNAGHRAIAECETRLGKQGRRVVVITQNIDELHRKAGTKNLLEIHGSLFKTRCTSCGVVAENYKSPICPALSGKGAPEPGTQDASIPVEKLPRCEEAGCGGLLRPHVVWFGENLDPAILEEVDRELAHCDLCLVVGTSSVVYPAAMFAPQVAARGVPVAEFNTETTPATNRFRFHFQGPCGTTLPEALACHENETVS
E-selectin induc: induces E-selectin expression in human endothelial cells | HUVEC E-selectin immunofluorescence imaging; normalized: neutral wells 0, TNF-alpha wells 100 | 260,000 tested, 0.37% active | P16581 | activation, % at 7.58 µM;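 active means mean E-selectin-positive cell signal at least 10% of the positive control, reached in at least 60% of replicates, without over 20% cell loss; inconclusive means no rule given, readout overlaps actives, possibly toxicity-flagged; inactive means the rest, including those meeting only one limit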
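assay system = HUVEC, human umbilical vein endothelial cells | input = 3,000 HUVEC seeded per well | medium = EGM-2 growth medium on 0.1% gelatin-coated wells | dosing = one compound dose added by pin transfer | signal = immunofluorescence imaging | read-out basis = % PE-positive cells | control set = TNF-alpha, DMSO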
DENV2 CPE rescue: DENV2-induced cell death inhibition | DENV2-infected cells, cytopathic effect rescue, plate reader | CPE inhibition, % at 9.99 µM | 350,000 tested, 1.7% active | AID 651640; in the data active means CPE inhibition above about 20%, passing the limit was not always enough; inconclusive means no clear call, values can overlap the other calls; tested in BHK-21 cells;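 further: 0% = median of neutral control wells and 100% = median of positive control wells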
* marks the source's active call; other numbers are inactive results; u = inconclusive; x = no result shown.

SMILES	SIRT5 inh	E-selectin induc	DENV2 CPE rescue
O=C(c1ccccc1Br)N1CCN(Cc2ccc3c(c2)OCO3)CC1	-2	0	50*
CN(C)CCCN(C(=O)c1ccco1)c1nc2ccc(F)cc2s1	19*	x	3
Cc1cccn2cc(-c3ccc4c(c3)NC(=O)CO4)nc12	-1	x	-7
O=c1c(-c2ccc(O)cc2)coc2cc(O)cc(O)c12	2	x	2
C[C@H](CO)N1C[C@H](C)[C@@H](CN(C)Cc2cccc(C(=O)O)c2)Oc2cc(Br)ccc2S1(=O)=O	0	0	-17
Cc1ccc(C(=O)CC(=O)COc2ccc(Cl)cc2)cc1	0	0	x
C[C@@H]1CN([C@@H](C)CO)C(=O)Cc2cc(NC(=O)Nc3cccc4ccccc34)ccc2O[C@@H]1CN(C)S(=O)(=O)c1ccc(Cl)cc1	6	0	8
O=C(Nc1ccc(C(=O)O)cc1)/C(=C\c1ccco1)NC(=O)c1ccc(Br)o1	6	0	-1
C[C@@H]1CN([C@H](C)CO)C(=O)Cc2cc(NS(C)(=O)=O)ccc2O[C@@H]1CN(C)C(=O)Nc1ccc(F)cc1	0	-27	1
C[C@@H]1CN([C@@H](C)CO)C(=O)c2cc(C#CC(C)(C)O)cnc2O[C@@H]1CN(C)Cc1cncnc1	-2	0	23*
CSc1sc(-c2ccnc(SCCS(C)(=O)=O)n2)c(-c2ccccc2)c1C#N	-2	0	-2
CC[C@]12c3[nH]c4cc(CCC(=O)N(C)C)ccc4c3CCN1C(=O)[C@@H](CC(=O)NCCCn1ccnc1)C[C@@H]2C(=O)N1CCN(C(=O)c2ccco2)CC1	-3	1	3
C[C@@H]1CCCCO[C@H](CN(C)S(=O)(=O)c2cn(C)cn2)[C@H](C)CN([C@@H](C)CO)C(=O)c2cc(N(C)C)ccc2O1	-6	0	-5
CN(C)C(=O)c1ccc(-c2ccccc2[C@@H]2[C@@H](C#N)N(C(=O)C3CCCCC3)[C@@H]2CO)cc1	0	0	1
Cc1noc(C)c1S(=O)(=O)N(C)C[C@@H]1OCCCC[C@@H](C)Oc2ccc(NC(=O)Nc3cccc4ccccc34)cc2C(=O)N([C@H](C)CO)C[C@@H]1C	20*	2	-7
O=C(CSc1nccn1Cc1ccco1)Nc1ccccc1F	-2	0	-1
COc1ccccc1N1CCN(C(=O)Cn2c(=O)oc3cc(S(=O)(=O)N4CCCC4)ccc32)CC1	-2	0	33*
CCn1c(=O)c(C(=O)NCCCc2ccccc2)c(O)c2ccccc21	-15	3	-9
CCOc1ccc(/C=N/OCC(=O)NCc2ccco2)cc1	0	0	0
CO[C@H]1CN(C)C(=O)c2cc(NC(=O)c3cnccn3)ccc2OC[C@H](C)N(CC2CC2)C[C@@H]1C	-1	0	35*
N#C/C(=C\c1ccc2c(c1)OCCO2)C(=O)NC1CCCCC1	-2	x	62*
CCC1=NN2C(=N)/C(=C\c3ccc(OCCOc4ccccc4)c(OC)c3)C(=O)N=C2S1	-2	0	u
O=C(CCN1CCCCCC1)Nc1ccc2c(c1)OCCO2	0	0	-1
CC(=O)N1CCN(C(=O)c2cccc(S(=O)(=O)N3CCN(c4ccccc4)CC3)c2)CC1	-2	1	-6
COc1ccc(S(=O)(=O)N2CCOCC2)cc1NC(=O)CCc1cc(OC)c(OC)c(OC)c1	-7	0	0
SMILES	SIRT5 inh	E-selectin induc	DENV2 CPE rescue
CCCN1C[C@H](C)[C@@H](OC)CN(C)C(=O)c2cc(NC(=O)Nc3ccccc3F)ccc2OC[C@H]1C	3	0	29*
O=C(Nc1cc(F)cc(F)c1)c1sc(Cl)nc1-c1ccccc1	-2	x	68*
Clc1cccc(Cl)c1CSc1nnc(-c2ccncc2)s1	1	0	70*
C[C@H]1CN([C@@H](C)CO)C(=O)c2cccc(NS(C)(=O)=O)c2O[C@H]1CN(C)Cc1ccc(Oc2ccccc2)cc1	-2	x	0
CCCn1nnc(NC(=O)c2ccc(Cl)cc2Cl)n1	-8	x	x
CC(C)C[C@H](NC(=O)[C@H](Cc1ccccc1)n1c(=O)[nH]c2ccccc2c1=O)C(=O)N1CCC(C(=O)O)CC1	1	x	-8
CCOCCCNC(=S)Nc1cc(OCC)c(NC(=O)c2ccco2)cc1OCC	5	2	-3
CO[C@H]1CC[C@@H]2CCOc3c(C#N)cccc3C(=O)N(C)C[C@H](OC)[C@H](C)C(=O)N(C)C[C@@H]1O2	-2	0	0
CC1CC2=C(C(=O)O1)C(c1ccc(Cl)cc1)Nc1ccccc1N2 (centres undefined)	0	x	88*
Nc1cc(N)nc(SCC(=O)Nc2ccc3c(c2)OCO3)n1	-1	x	-5
COc1ccc(S(=O)(=O)N2CCCCC2)cc1NC(=O)CNc1ccc(F)cc1C	-1	1	11
Cc1cc(C)n(-c2ccc(C(=O)Nc3cccnc3Cl)cc2)n1	1	0	-4
C[C@H](CO)N1C[C@H](C)[C@H](CN(C)C(=O)Nc2ccc(C(F)(F)F)cc2)OCCCC[C@H](C)Oc2ccc(NS(=O)(=O)c3ccc(F)cc3)cc2C1=O	0	x	82*
CC(=O)C1=C(O)C(=Cc2ccccc2)OC1=O	20*	x	-10
Cc1noc(C)c1NC(=O)N(C)C[C@H]1Oc2ccc(NS(=O)(=O)c3cccs3)cc2C(=O)N([C@@H](C)CO)C[C@@H]1C	1	-3	38*
CC(=O)NCc1ccc(C(=O)CN2C(=O)NC3(CCCCC3C)C2=O)s1 (centres undefined)	15*	0	-2
COCCNc1ncnc2c1ncn2[C@H]1CN(Cc2ccc(-c3ccccc3)cc2)C[C@@H](CO)O1	-5	0	-9
CCC(=O)Nc1ccc(C=C(C(C)=O)C(C)=O)cc1	-3	0	-5
COc1ccc(S(=O)(=O)Nc2ccc3c(c2)C(=O)N([C@H](C)CO)C[C@H](C)[C@H](CN(C)Cc2ccc4c(c2)OCO4)OCCCC[C@H](C)O3)cc1	3	0	59*
CC(=O)Nc1ccc(NC(=O)C2Cc3c(-c4cccc(NC(C)=O)c4)ccnc3O2)cc1 (centres undefined)	0	0	u
C[C@@H]1CN([C@H](C)CO)C(=O)Cc2cc(NC(=O)Nc3ccc(C(F)(F)F)cc3)ccc2O[C@H]1CN(C)C(=O)Nc1ccccc1	5	0	-11
COc1ccc(S(=O)(=O)Nc2ccc3c(c2)C(=O)N([C@H](C)CO)C[C@@H](C)[C@H](CN(C)S(=O)(=O)c2ccc(C)cc2)OCCCC[C@@H](C)O3)cc1	13	x	-1
Cc1ccc(C)c(N2CCN(S(=O)(=O)c3c(C(=O)N4CCCCC4)c(C)n(C)c3C)CC2)c1	2	x	-1
O=C(C[C@@H]1CC[C@H]2[C@@H](COC[C@@H](O)CN2C(=O)c2ccccc2)O1)NCc1ccc(-c2ccccc2)cc1	1	0	1
